In series [1] the target is Bromodomain-containing protein 7 (Homo sapiens) (UniProt Q9NPI1). Nature of the series: Binding affinity to human partial length BRD7 (L125 to R254 residues) expressed in […] assessed as residual binding level at 1 uM measured after 1 hr by quantitative PCR based BROMOscan assay relative to control. The method, boiled down: (§1)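 A BROMOScan competition-binding panel of 32 bromodomains was run at a single 1 μM compound concentration. Results are primary-screen 'Percent Control', where lower values indicate stronger binding.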
Bromodomain-containing protein 7 (Homo sapiens), sequence (Q9NPI1 whole entry, the tested form may be a part): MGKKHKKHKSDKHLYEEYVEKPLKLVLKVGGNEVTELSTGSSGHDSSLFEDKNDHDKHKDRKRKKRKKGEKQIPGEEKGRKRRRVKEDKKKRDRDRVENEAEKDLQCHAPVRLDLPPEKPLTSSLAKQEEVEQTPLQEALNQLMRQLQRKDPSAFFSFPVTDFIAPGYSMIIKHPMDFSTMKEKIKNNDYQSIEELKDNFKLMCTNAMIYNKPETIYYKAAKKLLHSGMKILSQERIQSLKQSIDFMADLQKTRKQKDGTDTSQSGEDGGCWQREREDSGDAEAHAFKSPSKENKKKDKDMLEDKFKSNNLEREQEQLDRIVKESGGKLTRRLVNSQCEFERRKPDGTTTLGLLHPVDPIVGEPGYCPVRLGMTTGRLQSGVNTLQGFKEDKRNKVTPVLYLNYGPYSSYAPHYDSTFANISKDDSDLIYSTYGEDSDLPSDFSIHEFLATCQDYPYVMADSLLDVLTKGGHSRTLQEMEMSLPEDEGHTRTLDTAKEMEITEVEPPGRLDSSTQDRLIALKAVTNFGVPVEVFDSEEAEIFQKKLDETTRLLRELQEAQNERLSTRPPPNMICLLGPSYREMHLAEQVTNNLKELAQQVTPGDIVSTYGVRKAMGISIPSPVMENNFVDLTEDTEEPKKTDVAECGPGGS

In series [2] the target is Transcription initiation factor TFIID subunit 1 (Homo sapiens) (UniProt P21675). Nature of the series: Binding affinity to human partial length TAF1 bromodomain 2 (D1521 to D1656 residues) expressed in Escherichia coli BL21 cells assessed as residual binding level at 1 uM measured after 1 hr by quantitative PCR based BROMOscan assay relative to control. The method, boiled down: (§2)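 Bromodomain panel screen (32 bromodomains) run at 1 μM single concentration; primary binding reported as 'Percent Control', lower values meaning stronger interaction.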
Transcription initiation factor TFIID subunit 1 (Homo sapiens), sequence (P21675 whole entry, the tested form may be a part): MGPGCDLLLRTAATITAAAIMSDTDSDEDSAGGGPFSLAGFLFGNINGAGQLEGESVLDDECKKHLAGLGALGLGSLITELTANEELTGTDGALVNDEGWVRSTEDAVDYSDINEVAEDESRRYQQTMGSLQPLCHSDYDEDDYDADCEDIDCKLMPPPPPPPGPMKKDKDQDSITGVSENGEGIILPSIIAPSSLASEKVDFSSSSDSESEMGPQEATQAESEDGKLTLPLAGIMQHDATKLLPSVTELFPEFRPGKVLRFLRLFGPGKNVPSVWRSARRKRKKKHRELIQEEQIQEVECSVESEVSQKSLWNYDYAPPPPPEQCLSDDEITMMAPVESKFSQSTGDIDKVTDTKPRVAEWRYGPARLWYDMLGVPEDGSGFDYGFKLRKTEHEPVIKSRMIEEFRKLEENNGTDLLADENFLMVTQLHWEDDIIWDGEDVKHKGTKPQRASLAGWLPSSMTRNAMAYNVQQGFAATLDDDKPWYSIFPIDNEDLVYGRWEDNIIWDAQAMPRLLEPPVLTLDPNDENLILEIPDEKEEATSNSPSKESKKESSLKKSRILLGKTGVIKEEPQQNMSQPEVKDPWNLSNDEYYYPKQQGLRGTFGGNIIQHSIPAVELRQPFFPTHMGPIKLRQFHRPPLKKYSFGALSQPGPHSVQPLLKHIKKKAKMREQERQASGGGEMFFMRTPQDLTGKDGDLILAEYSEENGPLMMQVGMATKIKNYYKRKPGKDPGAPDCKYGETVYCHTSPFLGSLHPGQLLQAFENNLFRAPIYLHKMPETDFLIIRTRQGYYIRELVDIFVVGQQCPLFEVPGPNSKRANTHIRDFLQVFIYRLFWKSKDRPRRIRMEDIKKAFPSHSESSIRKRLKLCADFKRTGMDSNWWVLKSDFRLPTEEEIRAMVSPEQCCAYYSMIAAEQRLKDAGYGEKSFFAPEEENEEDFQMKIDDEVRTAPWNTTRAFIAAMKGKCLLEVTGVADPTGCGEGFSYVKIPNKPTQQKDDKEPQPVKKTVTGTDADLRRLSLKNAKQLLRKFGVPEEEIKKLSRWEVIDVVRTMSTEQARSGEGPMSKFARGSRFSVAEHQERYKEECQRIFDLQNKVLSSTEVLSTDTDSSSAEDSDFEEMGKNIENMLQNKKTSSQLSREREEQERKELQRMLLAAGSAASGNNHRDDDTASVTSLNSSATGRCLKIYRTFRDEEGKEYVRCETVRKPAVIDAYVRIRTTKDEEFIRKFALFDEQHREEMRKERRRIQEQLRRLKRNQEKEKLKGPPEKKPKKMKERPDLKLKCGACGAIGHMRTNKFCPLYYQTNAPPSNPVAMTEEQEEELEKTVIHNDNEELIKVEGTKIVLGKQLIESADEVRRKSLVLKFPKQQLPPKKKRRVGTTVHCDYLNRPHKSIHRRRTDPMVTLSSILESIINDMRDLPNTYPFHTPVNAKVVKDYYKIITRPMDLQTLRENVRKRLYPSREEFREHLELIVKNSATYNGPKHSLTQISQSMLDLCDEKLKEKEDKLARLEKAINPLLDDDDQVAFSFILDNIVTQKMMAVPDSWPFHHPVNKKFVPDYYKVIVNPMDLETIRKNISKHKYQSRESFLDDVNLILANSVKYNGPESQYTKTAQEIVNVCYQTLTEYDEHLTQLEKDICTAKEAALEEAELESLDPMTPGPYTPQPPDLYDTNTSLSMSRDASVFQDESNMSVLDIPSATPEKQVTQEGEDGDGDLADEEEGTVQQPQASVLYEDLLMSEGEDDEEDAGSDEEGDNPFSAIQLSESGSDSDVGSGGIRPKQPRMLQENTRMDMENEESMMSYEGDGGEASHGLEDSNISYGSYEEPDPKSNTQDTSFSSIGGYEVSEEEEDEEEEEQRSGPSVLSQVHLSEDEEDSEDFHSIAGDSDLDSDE

In series [3] the target is Bromodomain testis-specific protein (Homo sapiens) (UniProt Q58F21). The series is described as follows: Binding affinity to human partial length BRDT bromodomain 1 (N21 to E137 residues) expressed in Escherichia coli BL21 cells assessed as residual binding level at 1 uM measured after 1 hr by quantitative PCR based BROMOscan assay relative to control. In short, it runs like this: as §1

A short description of series [4]: AUC (0 to infinity) in rat plasma at 3 mg/kg, iv. It counts as ADME, organism-based. More on the design: dose 3 mg/kg, route intravenous, time infinity. The method, boiled down: (§3)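 Compound was given orally or intravenously in 1% DMSO/0.5% HPMC vehicle. Concentrations in plasma, or in brain where stated, gave Tmax, Cmax, T1/2, AUC0-t and AUC0-inf.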
Series [5] relates to MV4-11. The series is described as follows: Induction of apoptosis in human MV4-11 cells assessed as reduction in c-IAP1 level after 24 hrs by Western blot analysis. It counts as functional, cell-based. (A western blot detects proteins with antibodies after separation by electrophoresis.)
Series [6] is described as follows: AUC (0 to t) in rat plasma at 10 mg/kg, po. The class given is ADME, organism-based. In short, it runs like this: as §3
The nature of series [7]: AUC (0 to infinity) in ICR mouse brain at 50 mg/kg, po administered via gavage measured after 0.25 to 24 hrs by UPLC/MS analysis. It counts as ADME, organism-based. Set-up: dose 50 mg/kg, route oral, time infinity. In short, it runs like this: (§4)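 Male ICR mice were dosed orally in 1% DMSO/0.5% HPMC vehicle. Plasma (and brain, where stated) concentrations gave Tmax, Cmax, T1/2, AUC0-t and AUC0-inf.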

Series [8] is described as follows: Ratio of drug level in brain to plasma in ICR mouse at 50 mg/kg, po administered via gavage measured after 0.25 to 24 hrs by UPLC/MS analysis. It counts as ADME, organism-based. The method, boiled down: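 Male ICR mice dosed orally at 50 mg/kg in 1% DMSO/0.5% HPMC; drug measured in plasma and brain.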
The test system of series [9] is MV4-11. The series is described as follows: Induction of apoptosis in human MV4-11 cells assessed as increase in cleaved caspase-9 level after 24 hrs by Western blot analysis. It counts as functional, cell-based. In short, it runs like this: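 MV4-11 cells exposed to test agent at the indicated doses for 24 h. Lysates immunoblotted for full-length and cleaved caspase-3, -7, -8 and -9, with GAPDH as the loading reference.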

For series [10], the target named is Nucleosome-remodeling factor subunit BPTF (Homo sapiens) (UniProt Q12830). The series is described as follows: Binding affinity to human partial length FALZ (S2791 to H2911 residues) expressed in Escherichia coli BL21 cells assessed as residual binding level at 1 uM measured after 1 hr by quantitative PCR based BROMOscan assay relative to control. The method, boiled down: as §1

A short description of series [11]: Cmax in rat plasma at 10 mg/kg, po. The class given is ADME, organism-based. Set-up: dose 10 mg/kg, route oral.
Series [12] can be described thus: Bioavailability in rat at 3 mg/kg, iv. The class given is ADME, organism-based. Conditions: in vivo.
The target of series [13] is Bromodomain-containing protein 4 (Homo sapiens, UniProt O60885). The series is described as follows: Binding affinity to His6-tagged human BRD4 bromodomain 1 expressed in Escherichia coli BL21(DE3) )-codon plus-RIL cells by isothermal titration calorimetric method. The method, boiled down:
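BRD4 BD1 was His6-tagged and expressed in E. coli BL21(DE3)-codon plus-RIL with IPTG induction overnight at 16 °C. It was purified on Ni-NTA with imidazole step elution and concentrated in HEPES pH 7.5/NaCl/DTT gel filtration buffer. Kd was measured by isothermal titration calorimetry.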

Series [14] is described as follows: Half life in dog plasma at 1 mg/kg, iv. The class given is ADME, organism-based, Canis lupus familiaris.
The target of series [15] is Transcription intermediary factor 1-alpha (Homo sapiens) (UniProt O15164). Nature of the series: Binding affinity to human partial length TRIM24 (P790 to P977 residues) expressed in Escherichia coli BL21 cells assessed as residual binding level at 1 uM measured after 1 hr by quantitative PCR based BROMOscan assay relative to control. In short, it runs like this:
as §2

Series [16] is described as follows: AUC (0 to t) in rat plasma at 50 mg/kg, po. It counts as ADME, organism-based. In short, it runs like this: as §3
The target in series [17] is Serine/threonine-protein kinase PLK1 (Homo sapiens) (UniProt P53350). The series is described as follows: Inhibition of full-length recombinant human His-tagged PLK1 expressed in baculovirus expression system at 10 uM using Ser/Thr 16 Peptide as substrate after 60 mins by Z-LYTE assay relative to control.
Serine/threonine-protein kinase PLK1 (Homo sapiens), sequence (P53350 whole entry): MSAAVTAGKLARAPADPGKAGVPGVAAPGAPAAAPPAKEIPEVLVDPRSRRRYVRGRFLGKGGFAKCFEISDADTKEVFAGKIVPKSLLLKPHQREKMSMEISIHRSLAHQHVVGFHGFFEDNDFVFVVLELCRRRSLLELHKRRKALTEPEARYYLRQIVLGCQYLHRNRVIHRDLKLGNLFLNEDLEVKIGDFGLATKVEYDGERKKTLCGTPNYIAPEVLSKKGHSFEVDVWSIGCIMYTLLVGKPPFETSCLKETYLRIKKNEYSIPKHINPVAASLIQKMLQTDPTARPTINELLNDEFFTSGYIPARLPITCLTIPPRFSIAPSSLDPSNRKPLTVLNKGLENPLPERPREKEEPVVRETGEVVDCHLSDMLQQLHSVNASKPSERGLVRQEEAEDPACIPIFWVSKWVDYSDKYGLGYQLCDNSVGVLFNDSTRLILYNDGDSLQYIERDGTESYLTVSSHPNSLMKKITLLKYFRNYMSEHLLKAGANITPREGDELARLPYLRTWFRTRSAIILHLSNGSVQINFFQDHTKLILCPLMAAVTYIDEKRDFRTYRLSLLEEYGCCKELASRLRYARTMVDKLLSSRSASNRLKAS
Series [18] in a line: Drug uptake in plasma of Balb/c nude mouse xenografted with human MV4-11 cells at 10 to 50 mg/kg, po measured after 1 to 8 hrs. The class given is ADME, organism-based. As to conditions: in vivo. The method, boiled down: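 MV4-11 xenografts in BALB/c nude mice given oral compound; drug concentrations in plasma and tumor tissue measured at 1 h and 8 h after dosing.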
The target in series [19] is Bromodomain-containing protein 2 (Homo sapiens) (UniProt P25440). The series is described as follows: Inhibition of BRD2 bromodomain 2 (unknown origin). In short, it runs like this: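 Bromodomain binding panel (32 bromodomains) screened at 1 μM; primary binding read-out reported as percent of control, lower values meaning stronger binding.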
Bromodomain-containing protein 2 (Homo sapiens), sequence (P25440 whole entry, looked up): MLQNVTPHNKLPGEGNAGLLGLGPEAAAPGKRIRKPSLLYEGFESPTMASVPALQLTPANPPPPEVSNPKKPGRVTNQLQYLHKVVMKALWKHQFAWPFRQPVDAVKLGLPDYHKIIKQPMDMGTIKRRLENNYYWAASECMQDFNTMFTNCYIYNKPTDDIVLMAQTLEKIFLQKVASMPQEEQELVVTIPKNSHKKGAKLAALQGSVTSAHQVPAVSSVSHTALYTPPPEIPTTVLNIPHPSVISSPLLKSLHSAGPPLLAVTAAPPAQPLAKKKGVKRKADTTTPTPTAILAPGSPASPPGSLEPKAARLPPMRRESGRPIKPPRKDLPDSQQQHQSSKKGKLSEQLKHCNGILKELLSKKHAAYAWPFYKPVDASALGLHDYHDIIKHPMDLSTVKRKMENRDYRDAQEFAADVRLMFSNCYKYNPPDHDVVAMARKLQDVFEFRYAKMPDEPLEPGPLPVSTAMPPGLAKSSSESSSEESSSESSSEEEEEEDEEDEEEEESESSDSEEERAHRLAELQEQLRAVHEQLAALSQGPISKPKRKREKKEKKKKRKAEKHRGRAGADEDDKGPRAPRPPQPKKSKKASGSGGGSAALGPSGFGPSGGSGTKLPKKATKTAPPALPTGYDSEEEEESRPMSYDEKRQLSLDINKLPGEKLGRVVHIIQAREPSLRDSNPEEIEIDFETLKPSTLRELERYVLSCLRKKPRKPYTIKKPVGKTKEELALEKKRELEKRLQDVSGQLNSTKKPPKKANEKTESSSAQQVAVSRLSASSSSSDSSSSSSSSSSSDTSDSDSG
Series [20] relates to MDA-MB-436. Nature of the series: Antiproliferative activity against human MDA-MB-436 cells after 72 hrs by CCK8 or SRB assay. It counts as functional, cell-based. (In general: Formazan colour is commonly taken as a measure of viable cells.)
Series [21] addresses Bromodomain testis-specific protein (Homo sapiens) (UniProt Q58F21). The series is described as follows: Binding affinity to human partial length BRDT bromodomain 2 (K250 to E382 residues) expressed in Escherichia coli BL21 cells assessed as residual binding level at 1 uM measured after 1 hr by quantitative PCR based BROMOscan assay relative to control. In short, it runs like this: as §1

Series [22] is described as follows: Cmax in ICR mouse plasma at 100 mg/kg, po administered via gavage measured after 0.25 to 24 hrs by UPLC/MS analysis. It counts as ADME, organism-based. Set-up: dose 100 mg/kg, route oral. The method, boiled down: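 Male ICR mice dosed orally in 1% DMSO/0.5% HPMC vehicle; plasma or brain drug levels used to derive Tmax, Cmax, AUC0-t, AUC0-inf and T1/2.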
The nature of series [23]: Tmax in rat plasma at 10 mg/kg, po. It counts as ADME, organism-based. In short, it runs like this: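 Oral dosing in 1% DMSO/0.5% HPMC vehicle (dog 3 mg/kg; rat 10 mg/kg); plasma drug levels measured.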
Series [24] can be described thus: AUC (0 to t) in ICR mouse plasma at 100 mg/kg, po administered via gavage measured after 0.25 to 24 hrs by UPLC/MS analysis. The class given is ADME, organism-based. More on the design: time upper 24 hr, dose 100 mg/kg, time lower 0.25 hr, route oral. The method, boiled down: as §4

Broadly, the AUC(0-inf) is the area under the concentration-time curve extrapolated to infinity. As a reminder, the AUC(0-t) is exposure summed from dosing to a finite time, without extrapolation to infinity. In general, Cmax refers to the highest concentration seen after dosing. As a reminder, the bioavailability is the share of a dose that reaches the circulation, judged against a reference dose that is usually intravenous. A word on the pKd: it is −log10 of the Kd, conventionally taken in molar units. By half-life is commonly meant the time needed for the level to fall by half in the phase considered. Higher therefore signals slow loss. One may read the inhibition as the drop in the measured response relative to a control, in per cent. What is called Tmax is the time from dosing to the highest level.

pKd: −log10 of the molar value. Activity calls are given as the source filed them.

Transcription intermediary factor 1-alpha (Homo sapiens), sequence (O15164 whole entry, the tested form may be a part): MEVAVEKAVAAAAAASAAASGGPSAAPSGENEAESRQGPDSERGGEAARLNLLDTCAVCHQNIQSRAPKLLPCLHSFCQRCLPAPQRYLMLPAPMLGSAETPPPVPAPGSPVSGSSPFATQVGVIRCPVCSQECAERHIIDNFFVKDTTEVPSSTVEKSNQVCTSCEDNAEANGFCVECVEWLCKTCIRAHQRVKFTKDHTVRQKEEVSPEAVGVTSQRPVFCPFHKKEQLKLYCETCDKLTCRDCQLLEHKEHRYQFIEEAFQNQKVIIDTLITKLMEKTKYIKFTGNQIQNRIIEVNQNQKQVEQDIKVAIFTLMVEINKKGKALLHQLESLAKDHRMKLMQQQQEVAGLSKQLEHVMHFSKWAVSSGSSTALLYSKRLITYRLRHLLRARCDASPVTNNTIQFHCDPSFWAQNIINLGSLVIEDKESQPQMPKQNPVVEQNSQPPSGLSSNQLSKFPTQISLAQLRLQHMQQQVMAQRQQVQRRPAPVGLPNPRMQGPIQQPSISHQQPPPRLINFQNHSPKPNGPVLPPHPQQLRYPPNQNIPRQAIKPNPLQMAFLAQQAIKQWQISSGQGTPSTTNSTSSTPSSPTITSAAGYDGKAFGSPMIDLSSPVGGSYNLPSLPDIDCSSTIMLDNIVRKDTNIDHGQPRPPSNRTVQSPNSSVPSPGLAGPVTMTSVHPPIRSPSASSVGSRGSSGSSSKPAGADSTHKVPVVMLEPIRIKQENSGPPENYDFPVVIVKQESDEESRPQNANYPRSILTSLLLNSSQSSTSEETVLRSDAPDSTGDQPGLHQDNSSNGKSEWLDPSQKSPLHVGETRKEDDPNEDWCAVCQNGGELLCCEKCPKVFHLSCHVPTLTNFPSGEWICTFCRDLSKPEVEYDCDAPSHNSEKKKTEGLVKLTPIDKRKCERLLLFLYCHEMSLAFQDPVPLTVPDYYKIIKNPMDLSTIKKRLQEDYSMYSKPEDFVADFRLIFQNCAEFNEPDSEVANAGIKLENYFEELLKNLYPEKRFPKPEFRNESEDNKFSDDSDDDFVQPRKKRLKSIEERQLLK

On to `Cc1ccc(-n2nc(C(=O)N3C[C@@H](C)N[C@@H](C)C3)nc2-c2ccc3c(c2)N(C2CCCC2)[C@H](C)C(=O)N3C)cc1`, for which the Activity in series [1] is 70 to 100%; in series [2] it was 5 to 20%; in series [3] it was below 5%; in [5], “Dose-dependent effect”; in series [9] it was “Dose-dependent effect”; in series [10], 70 to 100%. The Activity is 50 to 70% in [15] and below 5% in series [21]. Besides, the AUC(0-inf) in [4] was determined as 2.08 µg·h/mL; in [7], 2.33 µg·h/mL. Moreover, the AUC(0-t) in [6] was 1.22 µg·h/mL; in [16], 3.82 µg·h/mL; in [24], 80.6 µg·h/mL. In series [8], the BPR came to 13.9%. Also, the Cmax in series [11] amounted to 0.182 µg/mL; in series [22] it was 13.8 µg/mL. In series [12], this molecule gave a bioavailability of 18.2%. The pKd in series [13] is 7.82. For the same molecule, the half-life in series [14] was 9.4 h. Further, in [17], the inhibition is below 10%. In addition, the Drug uptake entry in [18] is on record as “Active”. Further, the inhibition entry in [19] is “Active”. Further, the result in [20] was Active. The Tmax in series [23] came out at 2.3 h.
